Laboratory results: ChEMBL document CHEMBL1649301, “Polyamine transport as a target for treatment of Pneumocystis pneumonia” (Antimicrob Agents Chemother, 2009)
Active and inactive are the calls of the source. No cut-off for these calls is given here.

Columns and labels:
[1] = Cytotoxicity against Sprague-Dawley rat alveolar macrophages assessed as cell viability at 2 mM after 3 hrs by trypan blue exclusion assay; format: cell-based, Macrophage; settings: for Activity: macrophage, 3 h, 2000 µM
How it was run: (§1)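 Alveolar macrophages from normal rats (10⁶ per well) were kept in serum-free DMEM with compound for 3 h. They were then stained with 0.4% trypan blue, and unstained viable cells were counted.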

[2] = Cytotoxicity against Sprague-Dawley rat alveolar macrophages assessed as cell viability at 0.4 mM after 3 hrs by trypan blue exclusion assay; format: cell-based, Macrophage; settings: read-out: Activity; how it was run: as §1
[3] = Inhibition of polyamine transporter expressed in CHO cells; format: cell-based
CHO-MG = test: Inhibition of polyamine uptake in CHO-MG cells; format: functional, cell-based; settings: Cricetulus griseus
[4] = Ratio of IC50 for polyamine uptake in CHO-MG cells to IC50 for polyamine transporter expressed in CHO cells
Pneumocystis carinii [5] = test: Antimicrobial activity against Pneumocystis carinii infected in Sprague-Dawley rat assessed as increase of host survival time at 0.5 mg/kg, intranasally every 2 days 28 days after infection; format: functional
How it was run: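 Female Sprague-Dawley rats (~120 g) were immunosuppressed with dexamethasone 1.8 mg/liter in drinking water. One week later they were inoculated transtracheally with 7.5 × 10⁶ trophic forms, with weekly intramuscular penicillin. From infection day 28, rats received 50 μl of a 1 mM solution intranasally every 2 days (7–8 rats/group), alongside untreated infected and uninfected controls. Survival was followed to day 84 and compared by Kaplan-Meier/log-rank.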

Pneumocystis carinii [6] = test: Antimicrobial activity against Pneumocystis carinii infected in Sprague-Dawley rat assessed as increase of open alveolar space at 0.5 mg/kg, intranasally every 2 days 28 days after infection for 21 days; format: functional, organism-based; parameters: dose 0.5 mg/kg
How it was run: (§2)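 Female Sprague-Dawley rats (~120 g) were immunosuppressed with dexamethasone at 1.8 mg/liter in drinking water. After 1 week they received a transtracheal inoculum of 7.5 × 10⁶ trophic forms, plus penicillin i.m. weekly. From infection day 28, they were given 50 μl of a 1 mM solution intranasally every 2 days. After 21 days, lungs were fixed in 4% paraformaldehyde, and paraffin sections were H&E-stained and examined by light microscopy. Inflammation was graded 0–5.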

Pneumocystis carinii [7] = test: Antimicrobial activity against Pneumocystis carinii infected in Sprague-Dawley rat assessed as reduction of alveolar septum thickness at 0.5 mg/kg, intranasally every 2 days 28 days after infection for 21 days; format: functional, organism-based; parameters: dose 0.5 mg/kg; how it was run: as §2
Pneumocystis carinii [8] = test: Antimicrobial activity against Pneumocystis carinii infected in Sprague-Dawley rat assessed as reduction of inflammation at 0.5 mg/kg, intranasally every 2 days 28 days after infection for 21 days; format: functional, organism-based; parameters: dose 0.5 mg/kg; how it was run: as §2
Pneumocystis carinii [9] = test: Antimicrobial activity against Pneumocystis carinii infected in Sprague-Dawley rat assessed as reduction of foamy exudates in alveoli at 0.5 mg/kg, intranasally every 2 days 28 days after infection for 21 days; format: functional, organism-based; parameters: dose 0.5 mg/kg; how it was run: as §2
Pneumocystis carinii [10] = test: Antimicrobial activity against Pneumocystis carinii infected in Sprague-Dawley rat assessed as reduction of organism burden in lungs at 0.5 mg/kg, intranasally every 2 days 28 days after infection for 21 days; format: functional, organism-based; parameters: dose 0.5 mg/kg
How it was run: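 The dexamethasone-immunosuppressed, P. carinii-infected female Sprague-Dawley rats were dosed intranasally with 50 μl of a 1 mM solution every 2 days from infection day 28, for 21 days. Cysts were counted in paraffin lung sections stained with modified Grocott's methenamine silver, and burden was graded on a 0–4 scale.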

Pneumocystis carinii [11] = test: Antimicrobial activity against Pneumocystis carinii infected in Sprague-Dawley rat assessed as reduction of number of apoptotic alveolar macrophages at 0.5 mg/kg, intranasally every 2 days 28 days after infection for 21 days; format: functional; parameters: scale not given: the % may be the effect or the level left
How it was run: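 Lung sections came from infected, dexamethasone-treated rats given 50 μl of 1 mM intranasally every 2 days for 21 days from day 28. Sections were digested with proteinase K (20 μg/ml, room temperature, 10 min), then TdT/fluorescein-12-dUTP labelled (37°C, 1 h) and DAPI-mounted. Apoptotic macrophage percentage was taken as TUNEL+/DAPI+ cells over 10 random 100× fields per slide.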

Pneumocystis carinii [12] = test: Antimicrobial activity against Pneumocystis carinii infected in Sprague-Dawley rat assessed as reduction of inflammatory cell infiltration at 0.5 mg/kg, intranasally every 2 days 28 days after infection for 21 days; format: functional, organism-based; parameters: dose 0.5 mg/kg; how it was run: as §2
Pneumocystis carinii [13] = test: Antimicrobial activity against Pneumocystis carinii infected in Sprague-Dawley rat assessed as effect on alveolar structure at 0.5 mg/kg, intranasally every 2 days 28 days after infection for 21 days; format: functional, organism-based; parameters: dose 0.5 mg/kg; how it was run: as §2
Pneumocystis carinii [14] = test: Antimicrobial activity against Pneumocystis carinii infected in Sprague-Dawley rat assessed as effect on foamy exudates in alveoli at 0.5 mg/kg, intranasally every 2 days 28 days after infection for 21 days; format: functional, organism-based; parameters: dose 0.5 mg/kg; how it was run: as §2

Row | Compound | IC50 [3] | viability at 3 h, 2000 µM ([1]; Sprague-Dawley, alveolar macrophages, read-out: Activity) | viability at 3 h, 400 µM [2] | IC50 (CHO-MG) | Ratio IC50 [4] | Survival (Pneumocystis carinii [5]) | Activity [1] | Activity (Pneumocystis carinii [6]) | Activity (Pneumocystis carinii [7]) | Activity (Pneumocystis carinii [8]) | Activity (Pneumocystis carinii [9]) | Activity (Pneumocystis carinii [10]) | Activity (Pneumocystis carinii [11]) | Activity (Pneumocystis carinii [12]) | Activity (Pneumocystis carinii [13]) | Activity (Pneumocystis carinii [14])
1 | Cl.NCCCCNCCCCNCc1c2ccccc2c(CNCCCCNCCCCN)c2ccccc12 | 0.045 µM | – | – | > 100 µM | >2222 | 84 days | Non-toxic | Active | Active | Active | Active | Active | 80% | – | – | –
2 | Cl.NCCCCNCCCCNCc1ccc(CNCCCCNCCCCN)cc1 | 0.074 µM | – | – | 50.2 µM | 677 | 84 days | Non-toxic | – | – | – | – | Active | inactive | Active | inactive | inactive

Now from value to molecule, other results behind:

Row | IC50 [3] | Compound | viability at 3 h, 2000 µM ([1]; Sprague-Dawley, alveolar macrophages, read-out: Activity) | viability at 3 h, 400 µM [2] | IC50 (CHO-MG) | Ratio IC50 [4] | Survival (Pneumocystis carinii [5]) | Activity [1] | Activity (Pneumocystis carinii [6]) | Activity (Pneumocystis carinii [7]) | Activity (Pneumocystis carinii [8]) | Activity (Pneumocystis carinii [9]) | Activity (Pneumocystis carinii [10]) | Activity (Pneumocystis carinii [11]) | Activity (Pneumocystis carinii [12]) | Activity (Pneumocystis carinii [13]) | Activity (Pneumocystis carinii [14])
3 | 10.6 µM | NCCCCNCCCCNCCCCNCc1c2ccccc2cc2ccccc12 | 42% | 88% | 33.2 µM | – | – | – | – | – | – | – | – | – | – | – | –
4 | 7.7 µM | Cl.Cl.NCCCCNCc1c2ccccc2cc2ccccc12 | – | < 16% | – | 1 | – | – | – | – | – | – | – | – | – | – | –
5 | 0.45 µM | NCCCCNCCCCNCc1c2ccccc2cc2ccccc12 | – | < 16% | – | – | – | – | – | – | – | – | – | – | – | – | –
